The record followed here is ChEMBL document CHEMBL4513216, “Probing the Open Global Health Chemical Diversity Library for Multistage-Active Starting Points for Next-Generation Antimalarials” (ACS Infect Dis, 2020).

The data set in a line: Toxicity liver stage against HepG2, at 10uM. Format: cell-based. Further details: test concentration 10 uM, cell line HepG2-A16-CD81EGFP. Particulars: human, HepG2-A16-CD81EGFP cells; read-out: INHIBITION
In a few lines:
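Uninfected HepG2-A16-CD81EGFP cells, 3 × 10^3 per well, 1536-well, plated on prespotted compound at 10 μM final, parasite-free screening media added to match infected plates; puromycin 10 μM positive, DMSO 0.5% negative; run in parallel with 48 h PbLuc assay at 37 °C, 5% CO2; viability by CellTiter-Glo luminescence, normalized to controls.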
As to `CCN(CC)C(=O)c1ccc(Cl)c(NC(=O)c2cnc(C)cn2)c1`, the cytotoxicity at 10 µM was -0.273%.

On to `CC(C)c1nc2c(n1C)CCN(Cc1cccc(C(N)=O)c1)C2`, for which the cytotoxicity at 10 µM was -7.39%.

Regarding `Cn1cnnc1C1CCCN(C(=O)NCCn2ccnc2)C1` (configuration not stated), the cytotoxicity at 10 µM is -2.74%.

As for `Nc1nccc(N[C@H]2CN(CC(=O)NC3CCCCC3)C[C@@H]2C2CC2)n1`, the cytotoxicity at 10 µM was -0.208%.

On to `O=C(CCn1c(=O)oc2ccccc21)NCC(O)c1ccc(Cl)cc1` (configuration not stated), for which the cytotoxicity at 10 µM is -1.25%.

With `COCCN1C[C@@H]2[C@@H](OC)CCN(Cc3cccs3)[C@@H]2C1`, the cytotoxicity at 10 µM amounted to 3.86%.

Consider `O=C(N1CCCC1)N1C[C@@H](OCc2cccnc2)[C@H]2OCCC[C@H]21`, for which the cytotoxicity at 10 µM was determined as 4.85%.

In the case of `CCNC(=O)c1cnc(Cc2ccc(F)cc2)s1`, the cytotoxicity at 10 µM is 4.44%.

Take `CCN1CC(C(=O)N2CCN(c3cnn(C)c(=O)c3)CC2)CCC1=O` (configuration not stated): the cytotoxicity at 10 µM was found to be 0.508%.

Turning to `CCN1CCc2[nH]cnc2C12CCN(C(=O)CCc1cccs1)CC2`, the cytotoxicity at 10 µM was 0.688%.

Turning to `Fc1ccc(OCc2nnc([C@H]3CCN(Cc4ccccn4)C3)o2)cc1`, the cytotoxicity at 10 µM was 0.413%.

`COCCCNC(=O)CN(C)C(=O)c1ccc(-n2cccc2)cc1O`: the cytotoxicity at 10 µM was -13.5%.

As for `Cc1cc(C)n(C2CCCN(C(=O)CCNS(C)(=O)=O)C2)n1` (configuration not stated), the cytotoxicity at 10 µM was found to be 6.62%.

Take `COc1ccc(-c2cc(C3CC3)c(C#N)c(N)n2)cc1F`: the cytotoxicity at 10 µM was -2.84%.

With `Cc1cnc(CCNC(=O)NCCOc2ncccc2Cl)s1`, the cytotoxicity at 10 µM turned out to be 9.18%.

`O=C(CN1CCC(c2nnc(C(F)(F)F)o2)CC1)Nc1cccnc1`: the cytotoxicity at 10 µM was -2.46%.

Regarding `CC(C)S(=O)(=O)c1nnc(CCNC(=O)OC(C)(C)C)o1`, the cytotoxicity at 10 µM turned out to be 9.28%.

For the compound `CCN(CC)Cc1ccc(C(=O)N2CCCC2Cn2cccn2)cc1` (configuration not stated), the cytotoxicity at 10 µM is -10.7%.

`CCCN1CCC(N2CCC(Cn3cc(CC(C)O)nn3)CC2)CC1` (configuration not stated): the cytotoxicity at 10 µM is -1.89%.

In the case of `CCOC(=O)c1c(NC(=O)C2CCN(C(C)=O)CC2)sc(C)c1CC`, the cytotoxicity at 10 µM was determined as 10.9%.

For the compound `Cc1ncnc2c1CCN(C(=O)c1ccncc1)CC2`, the cytotoxicity at 10 µM was 12%.

`NC(=O)NCCC(=O)NCc1cccnc1N1CCc2ccccc2C1`: the cytotoxicity at 10 µM is 4.92%.

`Cc1cc(C)n(CC2CCCN2C(=O)c2ccc3c(c2)OCO3)n1` (configuration not stated): the cytotoxicity at 10 µM was -9.31%.

`CN(Cc1ccoc1)C(=O)C1CCN(C(=O)C2CCCC2)CC1`: the cytotoxicity at 10 µM was -7.77%.

Take `CS(=O)(=O)NC1CCCN(c2ccc(C#N)cn2)C1` (configuration not stated): the cytotoxicity at 10 µM was -12.7%.

With `Cc1csc(CCNC(=O)N2CCC(NC(=O)OC(C)(C)C)CC2)n1`, the cytotoxicity at 10 µM was 1.23%.

Regarding `CC(C)=CCC/C(C)=C/CN1CCN(C)C2(CCNC(=O)CC2)C1` (configuration not stated), the cytotoxicity at 10 µM was -54.1%.

For `CCS(=O)(=O)N1CC[C@@H]2[C@H](CC1)N(Cc1cccnc1)CCS2(=O)=O`, the cytotoxicity at 10 µM was -3.12%.

`COc1ccccc1[C@@H]1CN(Cc2nccn2C)C[C@H]1C(=O)O`: the cytotoxicity at 10 µM was -4.83%.

In the case of `COc1cccc(C(C)N2CCN(S(C)(=O)=O)CC2)c1` (configuration not stated), the cytotoxicity at 10 µM is -8.42%.

For `CC(C)(C)n1cc(CNC2CCN(C(=O)c3ccncc3)CC2)cn1`, the cytotoxicity at 10 µM was -6.72%.

On to `CCCc1n[nH]c(C2CN(CCNS(C)(=O)=O)CCO2)n1` (configuration not stated), for which the cytotoxicity at 10 µM was -0.975%.

On to `CC(C)NC(=O)CN1CCN(CC2CCOc3ccccc3C2)CC1` (configuration not stated), for which the cytotoxicity at 10 µM is -1.72%.

For `CCc1nnc(CN2CCOC(Cn3cc(C)cn3)C2)o1` (configuration not stated), the cytotoxicity at 10 µM was -6.59%.

Regarding `CS(=O)(=O)N1CCCCC12CCN(c1nncs1)CC2`, the cytotoxicity at 10 µM amounted to 10.6%.

Regarding `O=C1[C@H]2CN(Cc3ccoc3)C[C@H]2CN1Cc1ccncc1`, the cytotoxicity at 10 µM is -14.1%.

Consider `O=C1NC2(CCc3ccccc31)CCN(C(=O)c1ccncc1)C2` (configuration not stated), for which the cytotoxicity at 10 µM amounted to 0.84%.

For the compound `Cc1nn(C)c2c(NC3CCCC3)nc(C3CC3)nc12`, the cytotoxicity at 10 µM was -0.801%.

Regarding `O=C(NCCn1ccnc1)NCc1ccc(N2CCCCCC2)nc1`, the cytotoxicity at 10 µM was found to be 19%.

Consider `CC(=O)NCC(=O)N1Cc2nc(COCc3csc(C)n3)oc2C1`, for which the cytotoxicity at 10 µM was found to be 0.503%.

For `CCCC(NC(=O)c1cc(C)ccc1C)c1nnn[nH]1` (configuration not stated), the cytotoxicity at 10 µM is -9.11%.

For the compound `COc1ccc(-c2cc(CNc3ncnc4c3CCNCC4)no2)cc1`, the cytotoxicity at 10 µM was found to be 13.1%.

As to `O=C(c1cccc(F)c1)N1CCCC1c1ncc2c(n1)CCNC2` (configuration not stated), the cytotoxicity at 10 µM is -12.2%.

As for `C[C@@H]1CN(C(=O)c2ccncc2)CC[C@@]1(O)C1CCOCC1`, the cytotoxicity at 10 µM came to 0.301%.

`Cc1nc(CN2CCO[C@@H]3CN(Cc4nccs4)C[C@@H]3C2)cs1`: the cytotoxicity at 10 µM was found to be 4.8%.

As to `O=C(NCCn1ccnc1)N1CCCN(Cc2cccs2)CC1`, the cytotoxicity at 10 µM is -29.7%.

`CNc1nc(CNC(=O)Nc2ccccc2OC(C)C)cs1`: the cytotoxicity at 10 µM is -12.1%.

On to `CC(C)N(CCNc1nc(C2CCCC2)nc2c1cnn2C)C(C)C`, for which the cytotoxicity at 10 µM is 5.29%.

Regarding `CCOc1ncccc1CNC(=O)Nc1ccccc1`, the cytotoxicity at 10 µM is -4.87%.

As to `Cc1ccc(C(=O)N2CC[C@@H]3[C@H]2CCC(=O)N3c2ccccc2)o1`, the cytotoxicity at 10 µM is -3.89%.

Turning to `O=C(C1CCCN(Cc2cccc(F)c2)C1)N1CCc2sccc2C1` (configuration not stated), the cytotoxicity at 10 µM is -0.23%.

As to `Clc1ccc2nc(N3CCC(NCCCC4CCOC4)CC3)sc2c1` (configuration not stated), the cytotoxicity at 10 µM stood at 4.1%.

Take `Cc1cccc(C(=O)N2CCc3c(CN(C)C)nn(C)c3C2)n1`: the cytotoxicity at 10 µM is 3.61%.

Turning to `CCOC(=O)[C@H]1CNC[C@H]1C(=O)OCC`, the cytotoxicity at 10 µM came out at 9.24%.

As to `CS(=O)(=O)Cc1nc(CN2CCOc3ccccc3C2)cs1`, the cytotoxicity at 10 µM is 5.81%.

On to `c1ncn(Cc2cn3c(n2)CN(CC2CCCC2)CC3)n1`, for which the cytotoxicity at 10 µM is -127%.

On to `CCOCc1nn(CC2CC2)c2c1CN(Cc1cccs1)CC2`, for which the cytotoxicity at 10 µM is -108%.

Consider `CCNc1nc(C)c(C(=O)N(C)Cc2noc(C)n2)s1`, for which the cytotoxicity at 10 µM came to 2.43%.

For the compound `CN(C)C(CNS(=O)(=O)c1cnn(C)c1)c1cccc(F)c1` (configuration not stated), the cytotoxicity at 10 µM was found to be 5.66%.

With `Cc1nc(N2CCC(C(O)c3nccn3C)CC2)c2sccc2n1` (configuration not stated), the cytotoxicity at 10 µM is -19.5%.

For the compound `COc1ccc(CNC(=O)NCc2c(C)cc(C)[nH]c2=O)cc1`, the cytotoxicity at 10 µM was -3.22%.

For the compound `Nc1cc(N2CCCC2c2cnccn2)ncn1` (configuration not stated), the cytotoxicity at 10 µM worked out at 0.153%.

Take `CC(Cn1ccnc1)NC(=O)NCCNC(=O)C(C)C` (configuration not stated): the cytotoxicity at 10 µM was -3.51%.

For the compound `O=C(Nc1ccccc1OC1CCOC1)c1[nH]nc2c1CCCC2` (configuration not stated), the cytotoxicity at 10 µM was determined as 0.271%.

With `N#Cc1ccc(CNCC2CCN(CCO)CC2)cc1`, the cytotoxicity at 10 µM is -9.7%.

As for `O=C(NCCSC1CCCC1)c1cnccn1`, the cytotoxicity at 10 µM was -0.95%.

As for `CCc1ncc2c(n1)CN(C(=O)CNC(=O)C(C)C)C2`, the cytotoxicity at 10 µM was found to be 7.28%.

For `CNc1cncc(C2CCCN2C(=O)Cn2ccnc2C)n1` (configuration not stated), the cytotoxicity at 10 µM was -4.31%.

Turning to `CCc1ccc(C(=O)N2CCCN(Cc3nccn3CC)CC2)s1`, the cytotoxicity at 10 µM was -8.72%.

Turning to `O=C(CN1CCN(CCO)CC1)NC(C1CC1)C1CC1`, the cytotoxicity at 10 µM was -6.56%.

On to `CN(Cc1cccnc1N)Cc1cccc2ncccc12`, for which the cytotoxicity at 10 µM is 53.8%.

Turning to `COCCN1CCC(NCc2ccc(F)cc2F)C1` (configuration not stated), the cytotoxicity at 10 µM is -2.67%.

Take `CSCCCN1CC[C@@H](NC(=O)c2cnccn2)[C@H](O)C1`: the cytotoxicity at 10 µM is -14.6%.

For the compound `CC(C)OCCN1CCN(C(=O)c2cccc(CC#N)c2)CC1`, the cytotoxicity at 10 µM came out at 0.119%.

For `CC(=O)N1CCC(N[C@@H]2CO[C@H](CNC(=O)c3cccs3)[C@H]2O)CC1`, the cytotoxicity at 10 µM amounted to 1.96%.

`CC(=O)N1CCC2(CCN(C(=O)c3cccc(C(F)(F)F)c3)CC2)C1`: the cytotoxicity at 10 µM was -71.5%.

With `Cc1ccc(OC2(C(=O)O)CCN(C/C=C/c3ccco3)CC2)c(C)n1`, the cytotoxicity at 10 µM was found to be 0.449%.

With `CC(C)Nc1cc(N2CCC(n3cc(C4CC4)nn3)CC2)ncn1`, the cytotoxicity at 10 µM is 7.88%.

In the case of `CCN1CC2(CC1=O)CN(Cc1ccoc1)CCN(C(=O)C(C)C)C2` (configuration not stated), the cytotoxicity at 10 µM was 9.14%.

With `O=S(=O)(C1CC1)N1CCOC2(CCCN(c3cccc(F)c3)C2)C1` (configuration not stated), the cytotoxicity at 10 µM worked out at 8.46%.

For `Cn1cc(CN2CCO[C@H]3CN(Cc4ccsc4)C[C@H]32)cn1`, the cytotoxicity at 10 µM was -147%.

As for `O=C(CCc1ccsc1)NCc1ccnc(OC2CCOCC2)c1`, the cytotoxicity at 10 µM was determined as 5.92%.

As to `Cc1ccc(N2C[C@H]3OCC[C@H]3[C@H](C(=O)NCc3ccco3)C2)nn1`, the cytotoxicity at 10 µM is -67.4%.

For `O=C(NCCc1ccncc1)c1ccc(N2CCOCC2)cc1`, the cytotoxicity at 10 µM was -5.08%.

`C[C@@H]1CN(C(=O)c2cccs2)C[C@]12CCN(CCN(C)C)C2=O`: the cytotoxicity at 10 µM is 4.4%.

As to `CCC[C@H]1CN(Cc2ccc(N(C)C)nc2)C[C@@H]1NC(=O)CCOC`, the cytotoxicity at 10 µM was 15.5%.

In the case of `CN(C)C1CCN(C(=O)C2SCCc3ccccc32)CC1` (configuration not stated), the cytotoxicity at 10 µM is -4.67%.

On to `c1cnc(N2CCOCC3(CCCN(c4nncs4)C3)C2)cn1` (configuration not stated), for which the cytotoxicity at 10 µM turned out to be 3.92%.

On to `COc1ccc(C(=O)N2CCOCC2c2ccc(C)o2)cc1` (configuration not stated), for which the cytotoxicity at 10 µM is -2.24%.

`Cc1ccsc1CN(CCN(C)C)C(=O)c1ccccc1C#N`: the cytotoxicity at 10 µM is -119%.

Take `CCc1ncc(C(=O)N(CCOC)Cc2ccccc2F)cn1`: the cytotoxicity at 10 µM amounted to 0.728%.

Regarding `Oc1cccc2ccc(CN3CCC4(CCNCC4)C3)nc12`, the cytotoxicity at 10 µM was -6.19%.

As for `COc1cccc(NC(=O)N(CCO)Cc2ccsc2)c1`, the cytotoxicity at 10 µM is -9.87%.

As to `COCC1CN(Cc2ccc(F)cc2)Cc2nn(C)cc21` (configuration not stated), the cytotoxicity at 10 µM was -81.4%.

For the compound `CCc1nc(NCCc2nc(C)c(C)s2)c2cnn(C)c2n1`, the cytotoxicity at 10 µM came to 6.31%.

With `Cn1ccnc1COc1ccc(CSc2nnnn2C2CC2)cc1`, the cytotoxicity at 10 µM was -0.146%.

For the compound `CCc1nnc(C(C)N2CCN(CCC(C)(C)C)CC2)o1` (configuration not stated), the cytotoxicity at 10 µM turned out to be 6.61%.
